From ChEMBL document CHEMBL1177874, “Synthesis and in vitro anticancer screening of some novel 4-[2-amino-3-cyano-4-substituted-5,6,7,8-tetrahydroquinolin-1-(4H)-yl]benzenesulfonamides” (Eur J Med Chem, 2010) come the findings set out here.

Each structure is given as a SMILES string. A value given as a limit tells only on which side of the number the result lay.

The first assay can be described thus: Cytotoxicity against mouse EAC cells assessed as non-viable cells at 10 ug/ml after 2 hrs by trypan blue exclusion assay. Format: functional, Ehrlich.
Settings: not given
The method, boiled down: (§1)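 EAC cells drawn aseptically by needle aspiration of ascitic fluid from previously inoculated mice; suspension at 2.5 × 10^6 cells per ml. Test agents dissolved in DMSO (1 ml) at 100, 50, 25 and 10 µg, then diluted into the cell suspension. Incubation 2 h at 37 °C. Non-viable cell percentage counted by trypan blue exclusion. IC50 taken from the survival ratio versus concentration curve.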
As for `COc1cccc2c1C(=O)c1c(O)c3c(c(O)c1C2=O)C[C@@](O)(C(=O)CO)C[C@@H]3O[C@H]1C[C@H](N)[C@H](O)[C@H](C)O1` [DOXORUBICIN], the Activity is 17%.
On to `COc1ccc2ccccc2c1C1C(C#N)=C(N)N(c2ccc(S(N)(=O)=O)cc2)C2=C1CCCC2` (stereo not given), for which the Activity is recorded as 5%.
For the compound `COc1cc(C2C(C#N)=C(N)N(c3ccc(S(N)(=O)=O)cc3)C3=C2CCCC3)ccc1O` (stereo not given), the Activity was determined as 0%.
As to `CCOc1cc(C2C(C#N)=C(N)N(c3ccc(S(N)(=O)=O)cc3)C3=C2CCCC3)ccc1OC` (stereo not given), the Activity amounted to 0%.
On to `N#CC1=C(N)N(c2ccc(S(N)(=O)=O)cc2)C2=C(CCCC2)C1c1ccccc1` (stereo not given), for which the Activity was 5%.
In the case of `COc1ccccc1C1C(C#N)=C(N)N(c2ccc(S(N)(=O)=O)cc2)C2=C1CCCC2` (stereo not given), the Activity turned out to be 30%.
With `N#CC1=C(N)N(c2ccc(S(N)(=O)=O)cc2)C2=C(CCCC2)C1c1ccccc1Cl` (stereo not given), the Activity came to 0%.
Regarding `Cc1ccc(C2C(C#N)=C(N)N(c3ccc(S(N)(=O)=O)cc3)C3=C2CCCC3)o1` (stereo not given), the Activity is 0%.
The same measure, in the same setting: then `N#CC1=C(N)N(c2ccc(S(N)(=O)=O)cc2)C2=C(CCCC2)C1c1ccc(Cl)c(Cl)c1` (stereo not given), with 1%; and `Cc1ccc(C2C(C#N)=C(N)N(c3ccc(S(N)(=O)=O)cc3)C3=C2CCCC3)cc1` (stereo not given), with 20%.
As for `N#CC1=C(N)N(c2ccc(S(N)(=O)=O)cc2)C2=C(CCCC2)C1c1c(O)ccc2ccccc12` (stereo not given), the Activity was 10%.

A short description of the next assay: Cytotoxicity against mouse EAC cells assessed as non-viable cells at 100 ug/ml after 2 hrs by trypan blue exclusion assay. Format: functional, Ehrlich.
Settings: not given
In outline: as §1
For `COc1cccc2c1C(=O)c1c(O)c3c(c(O)c1C2=O)C[C@@](O)(C(=O)CO)C[C@@H]3O[C@H]1C[C@H](N)[C@H](O)[C@H](C)O1` [DOXORUBICIN], the Activity stood at 100%.
With `COc1ccc2ccccc2c1C1C(C#N)=C(N)N(c2ccc(S(N)(=O)=O)cc2)C2=C1CCCC2` (stereo not given), the Activity stood at 50%.
Consider `COc1cc(C2C(C#N)=C(N)N(c3ccc(S(N)(=O)=O)cc3)C3=C2CCCC3)ccc1O` (stereo not given), for which the Activity is recorded as 50%.
Same read-out and setting: then `CCOc1cc(C2C(C#N)=C(N)N(c3ccc(S(N)(=O)=O)cc3)C3=C2CCCC3)ccc1OC` (stereo not given), with 10%.
Take `N#CC1=C(N)N(c2ccc(S(N)(=O)=O)cc2)C2=C(CCCC2)C1c1ccccc1` (stereo not given): the Activity is given as 30%.
With `COc1ccccc1C1C(C#N)=C(N)N(c2ccc(S(N)(=O)=O)cc2)C2=C1CCCC2` (stereo not given), the Activity is reported as 100%.
Turning to `N#CC1=C(N)N(c2ccc(S(N)(=O)=O)cc2)C2=C(CCCC2)C1c1ccccc1Cl` (stereo not given), the Activity was 10%.
The same measure, in the same setting: then `Cc1ccc(C2C(C#N)=C(N)N(c3ccc(S(N)(=O)=O)cc3)C3=C2CCCC3)o1` (stereo not given), with 30%.
For `N#CC1=C(N)N(c2ccc(S(N)(=O)=O)cc2)C2=C(CCCC2)C1c1ccc(Cl)c(Cl)c1` (stereo not given), the Activity is listed as 50%.
Consider `Cc1ccc(C2C(C#N)=C(N)N(c3ccc(S(N)(=O)=O)cc3)C3=C2CCCC3)cc1` (stereo not given), for which the Activity stood at 90%.
As to `N#CC1=C(N)N(c2ccc(S(N)(=O)=O)cc2)C2=C(CCCC2)C1c1c(O)ccc2ccccc12` (stereo not given), the Activity stood at 50%.

The next assay can be described thus: Cytotoxicity against mouse EAC cells assessed as non-viable cells at 25 ug/ml after 2 hrs by trypan blue exclusion assay. Format: functional, Ehrlich.
Settings: not given
In outline: as §1
Consider `COc1cccc2c1C(=O)c1c(O)c3c(c(O)c1C2=O)C[C@@](O)(C(=O)CO)C[C@@H]3O[C@H]1C[C@H](N)[C@H](O)[C@H](C)O1` [DOXORUBICIN], for which the Activity amounted to 25%.
`COc1ccc2ccccc2c1C1C(C#N)=C(N)N(c2ccc(S(N)(=O)=O)cc2)C2=C1CCCC2` (stereo not given): the Activity was determined as 10%.
Consider `COc1cc(C2C(C#N)=C(N)N(c3ccc(S(N)(=O)=O)cc3)C3=C2CCCC3)ccc1O` (stereo not given), for which the Activity amounted to 2%.
Consider `CCOc1cc(C2C(C#N)=C(N)N(c3ccc(S(N)(=O)=O)cc3)C3=C2CCCC3)ccc1OC` (stereo not given), for which the Activity is listed as 5%.
For `N#CC1=C(N)N(c2ccc(S(N)(=O)=O)cc2)C2=C(CCCC2)C1c1ccccc1` (stereo not given), the Activity turned out to be 10%.
Consider `COc1ccccc1C1C(C#N)=C(N)N(c2ccc(S(N)(=O)=O)cc2)C2=C1CCCC2` (stereo not given), for which the Activity was found to be 40%.
The same measure, in the same setting: then `N#CC1=C(N)N(c2ccc(S(N)(=O)=O)cc2)C2=C(CCCC2)C1c1ccccc1Cl` (stereo not given), with 0%.
Take `Cc1ccc(C2C(C#N)=C(N)N(c3ccc(S(N)(=O)=O)cc3)C3=C2CCCC3)o1` (stereo not given): the Activity was found to be 10%.
On to `N#CC1=C(N)N(c2ccc(S(N)(=O)=O)cc2)C2=C(CCCC2)C1c1ccc(Cl)c(Cl)c1` (stereo not given), for which the Activity came to 40%.
On to `Cc1ccc(C2C(C#N)=C(N)N(c3ccc(S(N)(=O)=O)cc3)C3=C2CCCC3)cc1` (stereo not given), for which the Activity worked out at 30%.
As to `N#CC1=C(N)N(c2ccc(S(N)(=O)=O)cc2)C2=C(CCCC2)C1c1c(O)ccc2ccccc12` (stereo not given), the Activity was 5%.

A further assay can be described thus: Cytotoxicity against mouse EAC cells after 2 hrs by trypan blue exclusion assay. Conditions: Ehrlich. Format: functional, cell-based. The method, boiled down:
as §1
A word on the IC50: it is the concentration needed to halve the response being measured. `COc1cccc2c1C(=O)c1c(O)c3c(c(O)c1C2=O)C[C@@](O)(C(=O)CO)C[C@@H]3O[C@H]1C[C@H](N)[C@H](O)[C@H](C)O1` [DOXORUBICIN]: half-maximal inhibition (IC50) required 69.9 µM.
`COc1ccc2ccccc2c1C1C(C#N)=C(N)N(c2ccc(S(N)(=O)=O)cc2)C2=C1CCCC2` (stereo not given) yielded an IC50 of 100 µg/mL.
In turn, `COc1cc(C2C(C#N)=C(N)N(c3ccc(S(N)(=O)=O)cc3)C3=C2CCCC3)ccc1O` (stereo not given) showed an IC50 of 100 µg/mL.
On the same count and under the same terms, then `CCOc1cc(C2C(C#N)=C(N)N(c3ccc(S(N)(=O)=O)cc3)C3=C2CCCC3)ccc1OC` (stereo not given), with more than 100 µg/mL; and `N#CC1=C(N)N(c2ccc(S(N)(=O)=O)cc2)C2=C(CCCC2)C1c1ccccc1` (stereo not given), with more than 100 µg/mL.
`COc1ccccc1C1C(C#N)=C(N)N(c2ccc(S(N)(=O)=O)cc2)C2=C1CCCC2` (stereo not given) displayed an IC50 of 115 µM.
For the compound `N#CC1=C(N)N(c2ccc(S(N)(=O)=O)cc2)C2=C(CCCC2)C1c1ccccc1Cl` (stereo not given), the IC50 was more than 100 µg/mL.
The compound `Cc1ccc(C2C(C#N)=C(N)N(c3ccc(S(N)(=O)=O)cc3)C3=C2CCCC3)o1` (stereo not given) yielded an IC50 of more than 100 µg/mL.
Turning to `N#CC1=C(N)N(c2ccc(S(N)(=O)=O)cc2)C2=C(CCCC2)C1c1ccc(Cl)c(Cl)c1` (stereo not given), the half-maximal inhibitory concentration (IC50) worked out at 100 µg/mL.
Compound `Cc1ccc(C2C(C#N)=C(N)N(c3ccc(S(N)(=O)=O)cc3)C3=C2CCCC3)cc1` (stereo not given) returned an IC50 of 85.7 µM.
Take `N#CC1=C(N)N(c2ccc(S(N)(=O)=O)cc2)C2=C(CCCC2)C1c1c(O)ccc2ccccc12` (stereo not given): the IC50 is 100 µg/mL.

The next assay can be described thus: Cytotoxicity against mouse EAC cells assessed as non-viable cells at 50 ug/ml after 2 hrs by trypan blue exclusion assay. Format: functional, Ehrlich.
Settings: not given
The method, boiled down: as §1
Regarding `COc1cccc2c1C(=O)c1c(O)c3c(c(O)c1C2=O)C[C@@](O)(C(=O)CO)C[C@@H]3O[C@H]1C[C@H](N)[C@H](O)[C@H](C)O1` [DOXORUBICIN], the Activity came out at 70%.
As for `COc1ccc2ccccc2c1C1C(C#N)=C(N)N(c2ccc(S(N)(=O)=O)cc2)C2=C1CCCC2` (stereo not given), the Activity was 10%.
As to `COc1cc(C2C(C#N)=C(N)N(c3ccc(S(N)(=O)=O)cc3)C3=C2CCCC3)ccc1O` (stereo not given), the Activity is on record as 30%.
Regarding `CCOc1cc(C2C(C#N)=C(N)N(c3ccc(S(N)(=O)=O)cc3)C3=C2CCCC3)ccc1OC` (stereo not given), the Activity stood at 5%.
For `N#CC1=C(N)N(c2ccc(S(N)(=O)=O)cc2)C2=C(CCCC2)C1c1ccccc1` (stereo not given), the Activity is given as 20%.
Still for that read-out and setting: then `COc1ccccc1C1C(C#N)=C(N)N(c2ccc(S(N)(=O)=O)cc2)C2=C1CCCC2` (stereo not given), with 50%.
Take `N#CC1=C(N)N(c2ccc(S(N)(=O)=O)cc2)C2=C(CCCC2)C1c1ccccc1Cl` (stereo not given): the Activity is 5%.
Regarding `Cc1ccc(C2C(C#N)=C(N)N(c3ccc(S(N)(=O)=O)cc3)C3=C2CCCC3)o1` (stereo not given), the Activity is listed as 10%.
In the case of `N#CC1=C(N)N(c2ccc(S(N)(=O)=O)cc2)C2=C(CCCC2)C1c1ccc(Cl)c(Cl)c1` (stereo not given), the Activity is reported as 50%.
With `Cc1ccc(C2C(C#N)=C(N)N(c3ccc(S(N)(=O)=O)cc3)C3=C2CCCC3)cc1` (stereo not given), the Activity is given as 80%.
The same measure, in the same setting: in the case of `N#CC1=C(N)N(c2ccc(S(N)(=O)=O)cc2)C2=C(CCCC2)C1c1c(O)ccc2ccccc12` (stereo not given) it was 20%.
